Bioassay records as filed in PubChem.
hIAP act: human IAP activators, primary screen, biochemical, luminescence, uHTS | actives 0.16% (n = 330,000) | activation factor at 10 µM | Intestinal-type alkaline phosphatase (Homo sapiens), P09923 | AID 2524, 2010 | purified human IAP, CDP-Star luminescence, 30 min; active compounds read high; 1 = vehicle-only enzyme, 0 = enzyme-free background;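 active means activation factor of the enzyme at least 2-fold when tested at 20 µM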
Target sequence (P09923 whole entry, looked up): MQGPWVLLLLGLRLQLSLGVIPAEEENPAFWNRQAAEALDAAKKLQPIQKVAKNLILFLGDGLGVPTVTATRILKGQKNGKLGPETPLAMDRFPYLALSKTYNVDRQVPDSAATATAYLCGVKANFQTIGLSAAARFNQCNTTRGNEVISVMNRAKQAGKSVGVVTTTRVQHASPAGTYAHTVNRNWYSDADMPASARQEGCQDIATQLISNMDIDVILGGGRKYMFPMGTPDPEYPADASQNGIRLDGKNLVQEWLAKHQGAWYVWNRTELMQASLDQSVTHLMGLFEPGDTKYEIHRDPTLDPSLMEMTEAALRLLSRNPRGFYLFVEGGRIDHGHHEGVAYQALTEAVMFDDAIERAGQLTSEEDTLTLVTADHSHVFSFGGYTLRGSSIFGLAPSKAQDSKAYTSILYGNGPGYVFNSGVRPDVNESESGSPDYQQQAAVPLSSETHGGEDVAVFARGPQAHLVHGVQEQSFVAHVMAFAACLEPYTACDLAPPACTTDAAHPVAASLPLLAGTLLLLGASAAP
bIAP inhibitor: bovine intestinal alkaline phosphatase inhibitors, primary screen, selectivity assay for TNAP inhibitor project, biochemical, bovine IAP, CDP-star luminescence; alkaline phosphatase, intestinal [Bos taurus]; purified bovine IAP, 30 min; inhibition, % at 20 µM; 190,000 tested, under 10 active; AID 1019, 2008;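 active means over 50% inhibition of intestinal alkaline phosphatase at 20 µM in the single-dose screen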
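Assay system – bovine IAP enzyme · Quantity – bovine IAP at 1/65,000,000 final dilution · Detection – CDP-star luminescence signal · Times – 30 min reaction at room temperature · Also added – CDP-star substrate at 30 µM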
mIAP activ: activators of mouse IAP, primary screen, biochemical, luminescence, uHTS; AID 2805, 2010; actives 0.24% (n = 330,000); activation factor at 10 µM; muIAP, CDP-Star luminescence, 30 min; active compounds read high; 1 = vehicle-only enzyme signal, 0 = enzyme-free wells;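 active means activation factor of at least 2 at 20 µM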
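Assay system: mouse IAP enzyme; Reagent: CDP-Star chemiluminescent phosphatase substrate; Compound: DMSO-dissolved test compounds; Incubation: 30 min, room temperature; Technique: luminescence from enzymatic CDP-Star hydrolysis; Controls: DMSO-only wells and no-enzyme negative control.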
bIAP activator: bovine intestinal alkaline phosphatase activators, primary screen, biochemical, bovine IAP, CDP-star luminescence; actives 0.17% (n = 200,000); purified bovine IAP, 30 min; active compounds read high; fold of DMSO-control signal, blank-subtracted; activation factor at 20 µM;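 active means activation factor of 2 or more at 20 µM, a signal rise over negative controls twice the positive control's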
hIAP inh: human IAP inhibitors, primary screen, biochemical, luminescence, uHTS; Intestinal-type alkaline phosphatase (Homo sapiens), P09923; purified IAP, CDP-Star luminescence, 30 min; actives 0.12% (n = 330,000); inhibition, % at 10 µM;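 active means inhibition reaching a set limit with compound at 10 µM in the primary screen, cut at about 35% in these data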
mIAP block: inhibitors of mouse IAP, primary screen, biochemical, luminescence, uHTS. intestinal alkaline phosphatase [Mus musculus]. purified mouse IAP, CDP-Star luminescence, 30 min. inhibition, % at 10 µM. actives 0.2% (n = 330,000). AID 2806, 2010;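 active means inhibition of at least 40% at 10 µM in the primary screen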
Each line names hits and unclear results; the compound was inactive in the other large screens. Hits are enriched below; roughly 0.72% of the tested compounds scored in any of these assays.

C=CCn1cc(CN2CCC(C(=O)Nc3ccc(Oc4cccnc4)cc3)CC2)c(C)n1	none (no result: bIAP inhibitor, bIAP activator)
O=S(=O)(c1ccc(NC(=S)NCCC(c2ccccc2)c2ccccc2)cc1)N1CCOCC1	mIAP activ 2.1
CCC(=O)OCCNc1cc(SCCC(=O)OC)c2nonc2c1[N+](=O)[O-]	none
O=C(Nc1cccc(-c2cccc(F)c2)c1)C1CCN(CC2CCOC2)CC1 (stereo not given)	none (no result: bIAP inhibitor, bIAP activator)
CCCN1C=CC(=C/C=C(\C#N)C(=O)OCC)C=C1	hIAP inh 37
O=C(CCCc1c[nH]c2ccccc12)NCC1COc2ccccc2O1 (stereo not given)	none
COC(=O)c1ccc(OC(=O)CCN2c3ccccc3Sc3ccccc32)cc1	bIAP activator 5.1
CCOc1ccc(C2NC(=O)NC(C)=C2C(=O)OCc2ccccc2)cc1 (stereo not given)	none (no result: bIAP inhibitor, bIAP activator)
COc1ccc(OC)c(NC(=S)NCCC(c2ccccc2)c2ccccc2)c1	mIAP activ 2.6 (no result: bIAP inhibitor, bIAP activator)
COc1cccc(CNC(=O)c2cc(S(=O)(=O)N3CCCC3)cn2C)c1	none (no result: bIAP inhibitor, bIAP activator)
COc1ccc(NC(=O)Nc2ccc3c(c2)C(=O)N([C@@H](C)CO)C[C@@H](C)[C@@H](CN(C)S(=O)(=O)c2cccs2)O3)cc1	mIAP activ 3.1 (no result: bIAP inhibitor, bIAP activator)
CC(Cc1cccs1)NC(=O)Nc1cccc(Cl)c1 (stereo not given)	mIAP activ 2.3
C[C@H](CO)N1C[C@H](C)[C@H](CN(C)S(=O)(=O)c2ccccc2)Oc2ccc(NC(=O)NC3CCCCC3)cc2CC1=O	mIAP activ 2.7 (no result: bIAP inhibitor, bIAP activator)
CCc1ccccc1NC(=S)NC1CC2CCCC(C1)N2Cc1cccs1 (stereo not given)	mIAP activ 2.4
CC(C)c1ccc(NC(=S)NCc2ccc3c(c2)OCO3)cc1	mIAP activ 2.5
C#CCOCCOCCOCCNc1nc(N2CCN(C(=O)CCCCCCCCCCNC(=O)Cn3cc(C[C@@H](C)O)nn3)CC2)nc(N2CCN(C(=O)CCCCCCCCCCNC(=O)[C@H](CCCCN)n3cc(CCCC(=O)O)nn3)CC2)n1	none (no result: bIAP inhibitor, bIAP activator)
C/C(=N\Nc1cccc2cccnc12)c1ccccc1O	none
O=C1CCC/C(=N/NC(=O)c2sc3ccccc3c2Cl)C1	hIAP act 2.77 (no result: bIAP inhibitor, bIAP activator)
C/C(=N\NC(=O)C1CCCC1)c1ccc(Cl)c(Cl)c1	mIAP block 63 (no result: bIAP inhibitor, bIAP activator)
CCOC(=O)C1=C(C)N=c2s/c(=C\c3ccc(O)c([N+](=O)[O-])c3)c(=O)n2C1c1ccccc1OC (stereo not given)	none (no result: bIAP inhibitor, bIAP activator)
CCCCNC(=S)Nc1ccc(C(F)(F)F)cc1	mIAP activ 2.2
CCC1=NN2C(=N)/C(=C/c3c(C)nn(-c4ccccc4)c3Cl)C(=O)N=C2S1	none
COc1cc(/C=c2\s/c(=C(/C#N)C(=O)N3CCCC3)n(-c3ccccc3)c2=O)ccc1O	mIAP block 42 (no result: bIAP inhibitor)
COc1ccc(S(=O)(=O)N(C)C[C@H]2Oc3ccc(NC(=O)NC(C)C)cc3C(=O)N([C@H](C)CO)C[C@@H]2C)cc1	none (no result: bIAP inhibitor, bIAP activator)
O=C(NCc1ccco1)c1ccccc1Br	none
O=C(Nc1ccccc1)Nc1cccc(C(F)(F)F)c1	mIAP activ 2.9
CCc1ccccc1N(CC(=O)N1CCN(c2ccccc2)CC1)S(C)(=O)=O	none
CCOC(=O)N1CCC(NC(=O)c2ccc3c(c2)N(Cc2ccc(C)cc2)CCS3)CC1	none
COc1ccc(OCC(=O)N2CCN(C(=O)COc3ccc(Br)cc3)CC2)cc1	mIAP block 74
S=C(NCc1ccc(Cl)cc1Cl)Nc1ccccc1	mIAP activ 2.35
O=C(Nc1ccc2c(c1)CCC2)Nc1ccc(F)cc1F	none (no result: bIAP inhibitor, bIAP activator)
C[C@H](CO)N1C[C@H](C)[C@H](CN(C)Cc2ccccc2)Oc2c(NC(=O)Nc3ccc(F)cc3)cccc2C1=O	none (no result: bIAP inhibitor, bIAP activator)
